# In the library only some 3% were active in any assay of this set; here they are far more common.
# UCH37 inh: inhibitors of human deubiquitinating enzyme UCH37; Q9Y5K5; purified proteasome/UCH37, Ub-AMC cleavage fluorescence; inhibition, % (no concentration beside the values); hit rate 0.33% among 330,000;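 active = mean inhibition over replicate wells above about 20%, limit read from the data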;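 also: 0% = compound-free wells with enzyme and 100% = wells lacking proteasome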
# Target sequence (Q9Y5K5 whole entry, looked up): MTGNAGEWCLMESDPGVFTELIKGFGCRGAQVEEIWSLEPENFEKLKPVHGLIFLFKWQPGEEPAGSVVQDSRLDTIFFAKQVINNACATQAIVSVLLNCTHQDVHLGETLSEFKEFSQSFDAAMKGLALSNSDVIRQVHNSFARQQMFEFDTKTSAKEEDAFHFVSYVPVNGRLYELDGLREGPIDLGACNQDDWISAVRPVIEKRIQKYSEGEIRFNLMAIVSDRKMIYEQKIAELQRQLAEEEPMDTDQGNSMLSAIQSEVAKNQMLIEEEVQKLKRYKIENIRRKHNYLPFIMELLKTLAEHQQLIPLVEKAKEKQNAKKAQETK
#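 Signal – fluorescence, ex 355 nm, em 460 nm · System – Proteasome-bound UCH37 · Input – 0.15 nM proteasome as dispensed · Timing – 30 min preincubation with enzyme, 25 min cleavage at room temperature · Read-out basis – percent inhibition of cleavage signal versus uninhibited and no-proteasome wells · Medium – Tris-HCl pH 7.4 with ATP-MgCl2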
# MEKK2 WT-MEK5: raises or lowers MEK5 binding to wildtype human MEKK2 PB1 domain. bead flow cytometry, Alexa488-MEK5 binding to MEKK2 WT; actives lie on both sides. hit rate 1.1% among 290,000. Q9Y2U5. binding response (% of control), % at 10 µM; in the data active = binding response below about 67% or above about 130%
# MEKK3 PB1 HTS: raises or lowers MEK5 binding to the human MEKK3 PB1 domain. Q99759. bead-based flow cytometry, Alexa488-MEK5 binding to MEKK3; actives lie on both sides; 0 = blocked by unlabeled MEK5, 100 = vehicle. AID 1529. hit rate 1.4% among 290,000. binding response (% of control), % at 10 µM;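 active = binding response more than 3 SD above or below the average of its plate-row segment, actives on both sides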;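 also: Alexa488 bead fluorescence after subtracting the streptavidin-only scavenger bead signal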
# Apaf1 inhib: blocks human Apaf-1 apoptosome activity; O14727; reconstituted apoptosome caspase-3 activity, DEVD-Rh110 fluorescence; inhibition, % at 20 µM; hit rate 0.71% among 330,000; AID 489030; active = inhibition of at least 40% at 20 µM;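 also: plate controls were DMSO wells for no effect and DEVD-CHO caspase inhibitor wells for full effect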
#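 Material: reconstituted apoptosome with Apaf-1, cytochrome c, caspase-9, procaspase-3, dATP / Buffer or medium: pH 7.5 Hepes buffer with CHAPS, BSA, DTT / Also added: cytochrome c with DEVD-Rh110 / Schedule: compound with Apaf-1, dATP, procaspase-3 30 min, then 50 min reaction, room temperature / Technique: rhodamine 110 fluorescence at Ex 480/Em 540 nm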
# MEKK2 mut-MEK5: signal of MEK5 binding to mutant human MEKK2 PB1 domain. bead flow cytometry, Alexa488-MEK5 binding to MEKK2 mutant. percent response, % at 10 µM. hit rate 0.35% among 290,000. AID 1530; in the data active = percent response above about 24%, passing the limit was not always enough
# UBC13 inh: inhibitors of human UBC13 polyubiquitin chain formation | TR-FRET | inhibition, % at 20 µM | hit rate 0.47% among 330,000; in the data active = inhibition above about 45%, passing the limit was not always enough
# Target sequence (P61088 whole entry, looked up): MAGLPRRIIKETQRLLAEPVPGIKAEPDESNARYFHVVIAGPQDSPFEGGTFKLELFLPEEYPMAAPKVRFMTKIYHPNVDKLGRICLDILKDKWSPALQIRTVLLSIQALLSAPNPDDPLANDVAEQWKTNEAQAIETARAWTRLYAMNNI
# Apaf-1 inh conf: confirmation of Apaf-1 inhibitors; shares compounds with Apaf1 inhib; reconstituted apoptosome, caspase-3 DEVD-Rh110 fluorescence; inhibition, % at 20 µM; hit rate 25% among 1,800; AID 504614;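 active = mean inhibition of at least 40% at 20 µM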;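 also: plate controls were DMSO wells for no effect and DEVD-CHO caspase inhibitor control wells for full effect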
# Rh110 quench: Rh110 signal interference in Apaf-1 inhibitor counter-screen | activation (fluorescence interference), % at 20 µM | 1,800 tested, under 10 active | AID 504615 | shares compounds with Apaf1 inhib | Rh110 fluorescence interference, quenched caspase reaction;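 active = signal rise of 40% or more at 20 µM, treated as a fluorescence artifact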
# Apaf1 inh interf: Apaf-1 inhibitor counter-screen fluorescence artifact; shares compounds with Apaf1 inhib; fluorescence interference counterscreen, Apaf-1 assay format; IC50, µM; 460 tested, under 10 active; AID 588538; call rule not given here
# * marks the source's active call; other numbers are inactive results; x = not tested or not shown.
SMILES,UCH37 inh,MEKK2 WT-MEK5,MEKK3 PB1 HTS,Apaf1 inhib,MEKK2 mut-MEK5,UBC13 inh,Apaf-1 inh conf,Rh110 quench,others
COc1ccc(N)cc1-n1c(C)ccc1C,-21,88,92,84*,-8,-27,24,-2,
CCOC(=O)C(=Nc1ccccc1)NO,1,103,100,-4,0,1,x,x,
COc1cccc(Cn2c(N)c(C#N)c3nc4ccccc4nc32)c1OC,-83,96,107,92*,-2,-6,11,8,
Cc1cc(Nc2cccc(Cl)c2)nc(NCc2ccccc2)n1,6,119,100,43*,8,49*,15,6,
COC(=O)C1=C(C)N(Cc2ccccc2)C(=NCc2ccc(OC)cc2)N[C@H]1c1ccccc1,2,x,x,51*,x,44,12,6,
O=S(=O)(NCC(c1ccccc1)N1CCNCC1)c1ccc(Cl)cc1 (stereo not given),4,108,100,43*,3,23,13,12,
O=C(C[C@H]1C[C@H](C(=O)N2CCCCC2)[C@@]2(CCc3ccccc3)c3[nH]c4ccc(Cl)cc4c3CCN2C1=O)NCCCn1ccnc1,2,x,x,61*,x,x,26,10,
CSc1ccc(/C=N/NC(=O)CNc2ccc3ccccc3c2)cc1,x,98,100,11,0,-10,x,x,
COc1ccc(CN=Cc2[nH]c3ccc(Br)c(Cl)c3c2O)cc1,4,x,x,45*,x,-71,41*,-1,Apaf1 inh interf=>100
COc1ccc2cc(C(c3nnnn3C3CCCC3)N3CCc4ccccc4C3)c(=O)[nH]c2c1 (stereo not given),-3,95,99,72*,-2,-4,24,13,
Cn1c(C(=O)NCc2ccco2)cc2c(=O)[nH]c3ccccc3c21,2,75,75,6,-7,7,x,x,
C[C@]12CCC(=O)C=C1[C@H](O)C[C@@H]1[C@@H]2[C@@H](O)C[C@@]2(C)[C@H]1CC[C@]2(O)C(=O)CO,6,97,69,-6,2,-3,x,x,
COCCN(CCOC)C(=O)c1ccc(NS(=O)(=O)c2ccc3[nH]c(=O)[nH]c3c2)cc1,4,96,94,17,-7,-1,x,x,
COc1ccccc1CNC(=O)C(C)NS(=O)(=O)c1ccc(C)cc1 (stereo not given),1,100,99,-3,7,-21,x,x,
CCOc1ccccc1CNC(=O)Cn1ccc2cc(S(=O)(=O)N3CCCC3)ccc21,4,100,101,11,6,0,x,x,
CCn1c(=O)cc(O)c2c(=O)n(C)c(=O)n(C)c21,1,x,x,3,x,-3,x,x,
COc1ccc(NC(=O)Cc2ccc(Cl)cc2)cc1NC(=O)c1ccco1,-84,103,100,-2,-5,2,x,x,
CCCCC[n+]1ccn(C2=C([O-])c3ccccc3C(=O)/C2=N\S(=O)(=O)c2ccc(Br)cc2)c1,7,96,94,61*,-5,-115,43*,4,Apaf1 inh interf=>100
N/C(=N\OC(=O)c1ccc(Cl)cc1Cl)c1cccnc1,5,71,74,76*,-13,-5,9,5,
COc1ccc(OC)c(S(=O)(=O)N2CCC(C(=O)Nc3cccc(C(F)(F)F)c3)CC2)c1,4,103,104,6,5,7,x,x,
COc1ccc(NC(=O)c2c(-c3ccccc3Cl)noc2C)c(OC)c1,5,103,104,-8,0,6,x,x,
O=C(NCc1ccncc1)C1CCN(S(=O)(=O)c2cccc(C(F)(F)F)c2)CC1,0,98,95,6,0,5,x,x,
CCN(CC)S(=O)(=O)c1cccc(NC(=O)c2ccc(SC)cc2OC)c1,4,94,101,2,-4,6,x,x,
CC1CCN(C2=C(NS(=O)(=O)c3ccc(Cl)cc3)C(=O)c3ccccc3C2=O)CC1,4,100,121,46*,1,-45,15,-21,
Cc1cc2cc(CNC(=O)NC3CCCCC3)ccc2n1C,3,115,109,51*,7,7,16,11,
SMILES,UCH37 inh,MEKK2 WT-MEK5,MEKK3 PB1 HTS,Apaf1 inhib,MEKK2 mut-MEK5,UBC13 inh,Apaf-1 inh conf,Rh110 quench,others
COc1cc(/C=C2\SC(=S)N(NC(=O)c3ccc(O)c(OC)c3)C2=O)ccc1O,x,93,103,7,1,-97,x,x,
CCN(C(=S)NC(=O)c1ccco1)c1cccc2ccccc12,-14,x,x,82*,x,-21,17,8,
O=C(Nc1ccc(F)cc1)N(Cc1cccs1)Cc1cc2cc3c(cc2[nH]c1=O)OCO3,-13,97,107,4,0,3,x,x,
CCOc1cccc2sc(N(CCCN(C)C)C(=O)c3ccc(S(=O)(=O)N(C)CC4CCCO4)cc3)nc12 (stereo not given),4,125,103,18,13,2,x,x,
N#CC1=C2SCN(Cc3ccccc3)CN2C(=O)CC1c1cccs1 (stereo not given),5,104,103,78*,8,-16,17,-8,
COc1ccc(C(CNC(=O)c2cccc(NS(=O)(=O)c3ccc(C)c(F)c3)c2)N(C)C)cc1 (stereo not given),-3,x,x,52*,x,13,37,-6,
COc1cccc(OCCCCN2CC(C)OC(C)C2)c1 (stereo not given),4,96,91,3,0,6,x,x,
CCN(CC(=O)Nc1c(F)cccc1F)C(=O)CNC(=O)c1ccc2c(c1)OCO2,4,107,102,53*,9,18,31,2,
CCOC(=O)C1CCN(C(=O)c2ccc3c(=O)n4c(nc3c2)CCCCC4)CC1,1,x,x,19,x,5,x,x,
CC1CCN(C2=C(NS(=O)(=O)c3ccccc3)C(=O)c3ccccc3C2=O)CC1,3,96,101,60*,3,-62,34,6,
Cc1ccc(C2=NOC(c3nnc(-c4ccccc4)o3)C2)cc1 (stereo not given),1,101,104,2,2,3,x,x,
C=CCn1c(=O)c(C(C)=O)cn(N(C)c2ncc(C(F)(F)F)cc2Cl)c1=O,0,98,97,1,-4,-2,x,x,
CN(C1=C(N2CCCCC2)C(=O)c2ccccc2C1=O)c1ccccc1,4,101,105,27,0,-40,x,x,
N#CC1=C(N)Oc2n[nH]c(-c3cccs3)c2C1c1ccsc1 (stereo not given),-3,103,108,83*,4,-47,26,9,
Cc1cccc(NC(=O)c2cccc(N3C(=O)CCC3=O)c2)c1,4,103,99,-4,0,8,x,x,
